Test results published in ChEMBL document CHEMBL2040781, “Design, synthesis, and biological evaluation of chromone-based p38 MAP kinase inhibitors” (J Med Chem, 2011).
Activity calls are given as the source filed them. The rule behind the calls is not given here.

Columns and labels:
[1] = biological target: Interleukin-1 receptor-associated kinase 4 (Homo sapiens) (UniProt Q9NWZ3); assay: Inhibition of human IRAK4 assessed as remaining activity at 0.8 uM after 40 mins by scintillation counting
MCF7 [2] = assay: Potentiation of anisomycin-mediated cytotoxicity in human MCF7 cells at 1 uM after 4 hrs by prestoblue cell viability assay; format: functional, cell-based
[3] = biological target: Serine/threonine-protein kinase 17A (Homo sapiens) (UniProt Q9UEE5); assay: Inhibition of human DRAK1 assessed as remaining activity at 0.8 uM after 40 mins by scintillation counting
[4] = biological target: Glycogen synthase kinase-3 beta (Homo sapiens) (UniProt P49841); assay: Inhibition of human GSK3beta assessed as remaining activity at 0.8 uM after 40 mins by scintillation counting
[5] = biological target: MAP kinase-interacting serine/threonine-protein kinase 2 (Homo sapiens) (UniProt Q9HBH9); assay: Inhibition of human Mnk2 assessed as remaining activity at 0.8 uM after 40 mins by scintillation counting
[6] = biological target: RAC-alpha serine/threonine-protein kinase (Homo sapiens) (UniProt P31749); assay: Inhibition of human PKBalpha assessed as remaining activity at 0.8 uM after 40 mins by scintillation counting
[7] = biological target: Calcium/calmodulin-dependent protein kinase type 1 (Homo sapiens) (UniProt Q14012); assay: Inhibition of human CaMKI assessed as remaining activity at 0.8 uM after 40 mins by scintillation counting
[8] = biological target: Protein kinase C theta type (Homo sapiens) (UniProt Q04759); assay: Inhibition of human PKCtheta assessed as remaining activity at 0.8 uM after 40 mins by scintillation counting
[9] = biological target: Mitogen-activated protein kinase kinase kinase 5 (Homo sapiens) (UniProt Q99683); assay: Inhibition of human ASK1 assessed as remaining activity at 0.8 uM after 40 mins by scintillation counting
MDA-MB-436 = assay: Potentiation of doxorubicin-mediated cytotoxicity in p53-deficient human MDA-MB-436 cells at 1 uM after 4 hrs by prestoblue cell viability assay; format: functional, cell-based
[10] = biological target: CDK6/cyclin D3 (Homo sapiens) (UniProt P30281+Q00534); assay: Inhibition of human CDK6/cyclinD3 assessed as remaining activity at 0.8 uM after 40 mins by scintillation counting; format: protein-complex assay
[11] = biological target: Dual specificity mitogen-activated protein kinase kinase 1 (Homo sapiens) (UniProt Q02750); assay: Inhibition of human MEK1 assessed as remaining activity at 0.8 uM after 40 mins by scintillation counting
[12] = biological target: Inhibitor of nuclear factor kappa-B kinase subunit alpha (Homo sapiens) (UniProt O15111); assay: Inhibition of human IKKalpha assessed as remaining activity at 0.8 uM after 40 mins by scintillation counting
[13] = biological target: Protein kinase C alpha type (Homo sapiens) (UniProt P17252); assay: Inhibition of human PKCalpha assessed as remaining activity at 0.8 uM after 40 mins by scintillation counting
[14] = biological target: Mitogen-activated protein kinase kinase kinase 9 (Homo sapiens) (UniProt P80192); assay: Inhibition of human MLK1 assessed as remaining activity at 0.8 uM after 40 mins by scintillation counting
[15] = biological target: Dual specificity mitogen-activated protein kinase kinase 7 (Homo sapiens) (UniProt O14733); assay: Inhibition of human MKK7beta assessed as remaining activity at 0.8 uM after 40 mins by scintillation counting
[16] = biological target: Ribosomal protein S6 kinase alpha-4 (Homo sapiens) (UniProt O75676); assay: Inhibition of human MSK2 assessed as remaining activity at 0.8 uM after 40 mins by scintillation counting
[17] = biological target: Aurora kinase A (Homo sapiens) (UniProt O14965); assay: Inhibition of human Aurora-A assessed as remaining activity at 0.8 uM after 40 mins by scintillation counting
[18] = biological target: Vascular endothelial growth factor receptor 2 (Homo sapiens) (UniProt P35968); assay: Inhibition of human KDR assessed as remaining activity at 0.8 uM after 40 mins by scintillation counting
[19] = biological target: Serine/threonine-protein kinase 10 (Homo sapiens) (UniProt O94804); assay: Inhibition of human LOK assessed as remaining activity at 0.8 uM after 40 mins by scintillation counting
[20] = biological target: MAP kinase-activated protein kinase 5 (Homo sapiens) (UniProt Q8IW41); assay: Inhibition of human PRAK assessed as remaining activity at 0.8 uM after 40 mins by scintillation counting
[21] = biological target: Tyrosine-protein kinase Lyn (Homo sapiens) (UniProt P07948); assay: Inhibition of human Lyn assessed as remaining activity at 0.8 uM after 40 mins by scintillation counting
[22] = biological target: Tyrosine-protein kinase JAK2 (Homo sapiens) (UniProt O60674); assay: Inhibition of human JAK2 assessed as remaining activity at 0.8 uM after 40 mins by scintillation counting
[23] = biological target: Ribosomal protein S6 kinase alpha-1 (Homo sapiens) (UniProt Q15418); assay: Inhibition of human Rsk1 assessed as remaining activity at 0.8 uM after 40 mins by scintillation counting
[24] = biological target: Rho-associated protein kinase 1 (Homo sapiens) (UniProt Q13464); assay: Inhibition of human ROCK-I assessed as remaining activity at 0.8 uM after 40 mins by scintillation counting
[25] = biological target: Epidermal growth factor receptor (Homo sapiens) (UniProt P00533); assay: Inhibition of human EGFR assessed as remaining activity at 0.8 uM after 40 mins by scintillation counting
[26] = biological target: Mitogen-activated protein kinase kinase kinase 7 (TAK1) (Homo sapiens) (UniProt O43318); assay: Inhibition of human TAK1 assessed as remaining activity at 0.8 uM after 40 mins by scintillation counting
MCF7 [27] = assay: Potentiation of doxorubicin-mediated cytotoxicity in human MCF7 cells at 1 uM after 4 hrs by prestoblue cell viability assay; format: functional, cell-based
[28] = biological target: Insulin-like growth factor 1 receptor (Homo sapiens) (UniProt P08069); assay: Inhibition of human IGF-1R assessed as remaining activity at 0.8 uM after 40 mins by scintillation counting
[29] = biological target: CDK9/cyclin T1 (Homo sapiens) (UniProt O60563+P50750); assay: Inhibition of human CDK9/cyclin T1 assessed as remaining activity at 0.8 uM after 40 mins by scintillation counting; format: protein-complex assay
[30] = biological target: Serine/threonine-protein kinase Chk1 (Homo sapiens) (UniProt O14757); assay: Inhibition of human CHK1 assessed as remaining activity at 0.8 uM after 40 mins by scintillation counting
[31] = biological target: Mitogen-activated protein kinase 14 (Homo sapiens, UniProt Q16539); assay: Inhibition of anisomycin-induced p38alpha MAPK signalling in human MCF7 cells assessed as inhibition of HSP27 activation at 0.5 uM after 30 mins by SDS PAGE analysis; format: cell-based
Outline: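 MCF-7 cells were preincubated with the compound at the indicated doses for 30 min, then stimulated with 10 μg/mL anisomycin for another 30 min. Total cell lysates were resolved by SDS-PAGE and immunoblotted with antibodies against phosphorylated ATF2, p38 and HSP27, with tubulin as the loading control.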

[32] = biological target: Dual specificity mitogen-activated protein kinase kinase 3 (Homo sapiens) (UniProt P46734); assay: Inhibition of anisomycin-induced MKK3 phosphorylation in human MCF7 cells at 1 to 10 uM after 30 mins by SDS PAGE analysis; format: cell-based

Vascular endothelial growth factor receptor 2 (Homo sapiens), sequence (P35968 whole entry): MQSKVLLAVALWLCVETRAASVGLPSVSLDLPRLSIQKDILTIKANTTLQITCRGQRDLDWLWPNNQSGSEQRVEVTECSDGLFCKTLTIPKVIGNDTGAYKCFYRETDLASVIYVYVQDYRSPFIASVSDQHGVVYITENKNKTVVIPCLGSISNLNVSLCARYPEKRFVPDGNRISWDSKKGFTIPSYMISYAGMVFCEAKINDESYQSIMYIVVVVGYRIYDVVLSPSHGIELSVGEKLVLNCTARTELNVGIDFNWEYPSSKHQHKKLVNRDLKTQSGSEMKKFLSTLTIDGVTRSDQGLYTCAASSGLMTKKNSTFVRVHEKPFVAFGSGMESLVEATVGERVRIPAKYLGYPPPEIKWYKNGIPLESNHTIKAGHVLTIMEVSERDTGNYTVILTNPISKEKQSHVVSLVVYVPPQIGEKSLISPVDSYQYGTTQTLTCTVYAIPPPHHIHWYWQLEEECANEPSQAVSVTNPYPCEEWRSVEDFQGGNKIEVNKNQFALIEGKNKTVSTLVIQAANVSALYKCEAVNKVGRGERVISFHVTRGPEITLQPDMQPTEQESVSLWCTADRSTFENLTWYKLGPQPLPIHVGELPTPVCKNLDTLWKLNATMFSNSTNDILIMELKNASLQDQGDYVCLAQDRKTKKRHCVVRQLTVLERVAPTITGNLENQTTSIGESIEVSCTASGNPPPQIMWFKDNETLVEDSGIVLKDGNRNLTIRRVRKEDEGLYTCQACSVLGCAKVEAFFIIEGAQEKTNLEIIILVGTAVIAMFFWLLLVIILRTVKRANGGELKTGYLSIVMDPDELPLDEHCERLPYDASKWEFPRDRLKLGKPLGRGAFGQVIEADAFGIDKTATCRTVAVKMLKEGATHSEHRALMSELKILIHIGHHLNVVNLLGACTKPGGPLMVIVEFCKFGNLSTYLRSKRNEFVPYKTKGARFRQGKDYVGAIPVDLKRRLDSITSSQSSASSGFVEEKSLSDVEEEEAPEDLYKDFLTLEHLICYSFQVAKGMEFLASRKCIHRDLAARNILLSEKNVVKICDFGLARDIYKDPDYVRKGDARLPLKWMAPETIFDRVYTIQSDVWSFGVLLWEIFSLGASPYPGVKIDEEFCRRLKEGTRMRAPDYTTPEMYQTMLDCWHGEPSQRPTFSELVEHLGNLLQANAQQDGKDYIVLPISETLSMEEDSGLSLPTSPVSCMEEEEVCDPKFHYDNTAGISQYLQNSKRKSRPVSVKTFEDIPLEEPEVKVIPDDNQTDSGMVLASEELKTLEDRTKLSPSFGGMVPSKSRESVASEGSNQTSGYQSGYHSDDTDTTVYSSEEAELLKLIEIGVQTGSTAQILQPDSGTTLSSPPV
Interleukin-1 receptor-associated kinase 4 (Homo sapiens), sequence (Q9NWZ3 whole entry): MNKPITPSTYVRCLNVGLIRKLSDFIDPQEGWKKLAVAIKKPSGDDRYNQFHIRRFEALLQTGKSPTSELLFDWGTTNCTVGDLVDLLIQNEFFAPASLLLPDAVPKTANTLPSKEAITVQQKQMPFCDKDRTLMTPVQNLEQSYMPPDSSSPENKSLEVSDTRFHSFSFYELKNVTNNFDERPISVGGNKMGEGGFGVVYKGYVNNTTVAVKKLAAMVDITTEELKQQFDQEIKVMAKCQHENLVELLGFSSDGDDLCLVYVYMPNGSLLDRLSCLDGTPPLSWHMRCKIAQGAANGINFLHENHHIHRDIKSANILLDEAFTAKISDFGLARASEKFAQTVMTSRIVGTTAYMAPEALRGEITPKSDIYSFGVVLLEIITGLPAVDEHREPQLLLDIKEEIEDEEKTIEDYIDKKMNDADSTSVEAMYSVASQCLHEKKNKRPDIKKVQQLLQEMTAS
RAC-alpha serine/threonine-protein kinase (Homo sapiens), sequence (P31749 whole entry): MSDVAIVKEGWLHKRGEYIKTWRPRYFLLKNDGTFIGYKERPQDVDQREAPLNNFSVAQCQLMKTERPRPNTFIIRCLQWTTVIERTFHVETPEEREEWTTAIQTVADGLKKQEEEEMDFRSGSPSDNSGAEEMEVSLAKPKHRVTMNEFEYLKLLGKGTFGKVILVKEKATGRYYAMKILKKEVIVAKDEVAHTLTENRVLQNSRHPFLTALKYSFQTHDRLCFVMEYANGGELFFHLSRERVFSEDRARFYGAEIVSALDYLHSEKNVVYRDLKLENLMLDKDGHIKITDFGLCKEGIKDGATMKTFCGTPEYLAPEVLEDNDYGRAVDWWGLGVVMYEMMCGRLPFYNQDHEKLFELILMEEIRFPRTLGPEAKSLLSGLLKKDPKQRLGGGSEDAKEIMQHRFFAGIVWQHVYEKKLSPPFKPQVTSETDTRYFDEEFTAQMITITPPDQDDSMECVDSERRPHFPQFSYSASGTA
Tyrosine-protein kinase JAK2 (Homo sapiens), sequence (O60674 whole entry): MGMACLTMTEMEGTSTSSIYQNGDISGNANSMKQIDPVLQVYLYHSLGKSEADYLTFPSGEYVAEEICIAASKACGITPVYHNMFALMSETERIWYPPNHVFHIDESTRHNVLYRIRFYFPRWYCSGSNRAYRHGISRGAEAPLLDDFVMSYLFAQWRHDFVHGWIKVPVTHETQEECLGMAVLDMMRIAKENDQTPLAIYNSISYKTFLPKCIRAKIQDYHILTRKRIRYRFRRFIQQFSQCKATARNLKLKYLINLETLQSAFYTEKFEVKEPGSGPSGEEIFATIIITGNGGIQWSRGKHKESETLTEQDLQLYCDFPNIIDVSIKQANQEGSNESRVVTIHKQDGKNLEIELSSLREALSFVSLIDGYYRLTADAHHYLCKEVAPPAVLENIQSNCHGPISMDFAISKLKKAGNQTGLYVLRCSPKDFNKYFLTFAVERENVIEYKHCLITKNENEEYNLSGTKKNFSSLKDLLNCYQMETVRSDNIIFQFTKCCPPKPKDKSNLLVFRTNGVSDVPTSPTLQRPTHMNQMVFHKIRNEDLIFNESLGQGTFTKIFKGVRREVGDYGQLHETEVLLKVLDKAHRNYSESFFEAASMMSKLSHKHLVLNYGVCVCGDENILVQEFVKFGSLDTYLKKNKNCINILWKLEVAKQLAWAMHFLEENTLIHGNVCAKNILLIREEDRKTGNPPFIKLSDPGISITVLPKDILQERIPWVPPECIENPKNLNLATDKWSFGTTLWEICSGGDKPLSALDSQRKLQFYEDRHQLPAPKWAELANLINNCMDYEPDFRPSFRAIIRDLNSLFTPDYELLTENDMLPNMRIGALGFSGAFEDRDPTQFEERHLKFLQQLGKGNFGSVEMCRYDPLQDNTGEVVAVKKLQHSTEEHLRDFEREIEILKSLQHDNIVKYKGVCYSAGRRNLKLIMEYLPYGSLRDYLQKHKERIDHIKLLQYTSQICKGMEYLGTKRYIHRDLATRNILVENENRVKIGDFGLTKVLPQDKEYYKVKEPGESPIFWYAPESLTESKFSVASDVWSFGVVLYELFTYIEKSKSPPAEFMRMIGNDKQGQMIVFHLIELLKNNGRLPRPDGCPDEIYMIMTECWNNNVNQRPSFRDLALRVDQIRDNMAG
Dual specificity mitogen-activated protein kinase kinase 1 (Homo sapiens), sequence (Q02750 whole entry): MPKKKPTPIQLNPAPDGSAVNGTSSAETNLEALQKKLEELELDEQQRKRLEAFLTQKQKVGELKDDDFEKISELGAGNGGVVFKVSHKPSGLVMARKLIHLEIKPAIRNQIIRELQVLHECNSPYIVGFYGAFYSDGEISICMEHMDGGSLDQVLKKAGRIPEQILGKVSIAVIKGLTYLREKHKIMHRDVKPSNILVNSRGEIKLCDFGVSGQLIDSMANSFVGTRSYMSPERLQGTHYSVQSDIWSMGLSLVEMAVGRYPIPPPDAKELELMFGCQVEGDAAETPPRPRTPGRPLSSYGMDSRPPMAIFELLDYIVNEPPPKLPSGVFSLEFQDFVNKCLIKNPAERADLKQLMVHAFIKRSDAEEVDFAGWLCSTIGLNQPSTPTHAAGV
Calcium/calmodulin-dependent protein kinase type 1 (Homo sapiens), sequence (Q14012 whole entry, looked up): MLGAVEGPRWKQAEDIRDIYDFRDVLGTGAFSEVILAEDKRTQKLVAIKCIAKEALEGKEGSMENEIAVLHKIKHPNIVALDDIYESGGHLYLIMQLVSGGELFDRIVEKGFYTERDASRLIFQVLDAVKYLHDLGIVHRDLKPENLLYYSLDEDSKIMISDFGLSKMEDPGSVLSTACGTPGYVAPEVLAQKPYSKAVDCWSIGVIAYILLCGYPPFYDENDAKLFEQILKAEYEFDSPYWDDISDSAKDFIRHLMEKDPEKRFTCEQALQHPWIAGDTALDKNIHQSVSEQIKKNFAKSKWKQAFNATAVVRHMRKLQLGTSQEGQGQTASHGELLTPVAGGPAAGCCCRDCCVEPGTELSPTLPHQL

Compound	Activity [1] [%]	Activity (MCF7 [2])	Activity [3] [%]	Activity [4] [%]	Activity [5] [%]	Activity [6] [%]	Activity [7] [%]	Activity [8] [%]	Activity [9] [%]	Activity (MDA-MB-436)	Activity [10] [%]	Activity [11] [%]	Activity [12] [%]	Activity [13] [%]	Activity [14] [%]	Activity [15] [%]	Activity [16] [%]	Activity [17] [%]	Activity [18] [%]	Activity [19] [%]	other results
CC(C)Nc1cc(-c2oc3ccccc3c(=O)c2-c2ccc(F)cc2)ccn1	91	inactive	107	132	96	100	94	95	105	inactive	100	99	106	96	95	120	89	104	98	102	Activity [20]: 72%; Activity [21]: 101%; Activity [22]: 109%; Activity [23]: 104%; Activity [24]: 94%; Activity [25]: 106%; Activity [26]: 97%; Activity (MCF7 [27]): inactive; Activity [28]: 94%; Activity [29]: 96%; Activity [30]: 98%
O=c1c(-c2ccc(F)cc2)c(-c2ccnc(NC3CCCCC3)c2)oc2ccccc12	95	inactive	111	124	103	107	96	102	102	inactive	99	104	100	102	101	99	95	107	101	94	inhibition [31]: Active; inhibition [32]: inactive; Activity [20]: 66%; Activity [21]: 98%; Activity [22]: 102%; Activity [23]: 104%; Activity [24]: 106%; Activity [25]: 114%; Activity [26]: 103%; Activity (MCF7 [27]): inactive; Activity [28]: 100%; Activity [29]: 93%; Activity [30]: 104%
